Data reported in ChEMBL document CHEMBL1158787, “Antibiotic terpenoid chloro-dihydroquinones from a new marine actinomycete” (J Nat Prod, 2005).
≈ marks a conversion by molar mass, not a printed value.

Tests used:
Enterococcus faecium = assay: Antimicrobial activity against vancomycin resistant Enterococcus faecium; format: functional
Procedure, shortened: (§1)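 Broth microdilution: MRSA or VREF grown overnight at 37 °C in GYT medium (0.1% glucose, 0.25% yeast extract, 0.5% tryptone), adjusted to OD 0.04–0.06, then diluted 1:10. Test materials serially diluted 1:2, incubated 16–18 h at 37 °C. Vancomycin (MRSA) or penicillin G (VREF) as positive controls, DMSO as negative control. MIC read from OD600.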

Staphylococcus aureus = assay: Antimicrobial activity against methicillin-resistant Staphylococcus aureus; format: functional; procedure, shortened: as §1
[1] = Cytotoxicity against human […] cell after 72 hrs by MTS assay; format: functional, cell-based
Procedure, shortened: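 HCT-116 colon carcinoma cells were preincubated overnight at 37 °C in 5% CO2/air. Test materials were serially diluted 1:4, with etoposide as positive control and DMSO as negative control. After 72 h, viability was read as MTS reduction to formazan at 490 nm. IC50 was calculated from the curves.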

## C=C1CC[C@H](Cl)C(C)(C)[C@@H]1C[C@@]12OC(C)(C)[C@H](Cl)C=C1C(=O)c1c(cc(O)c(C)c1O)C2=O
Enterococcus faecium
  MIC: 1.95 µg/mL (≈ 3.95 µM)
Staphylococcus aureus
  MIC: 1.95 µg/mL (≈ 3.95 µM)

## C=C1CC[C@H](Cl)C(C)(C)[C@@H]1C[C@@]12OC(C)(C)[C@H](Cl)C[C@]1(Cl)C(=O)c1c(cc(O)c(C)c1O)C2=O
Enterococcus faecium
  MIC: 3.9 µg/mL (≈ 7.36 µM)
[1]
  IC50: 1.84 µg/mL (≈ 3.47 µM)
Staphylococcus aureus
  MIC: 1.9 µg/mL (≈ 3.59 µM)

## Cc1c(O)cc2c(c1O)C(=O)[C@H]1C[C@@H](Cl)C(C)(C)O[C@@]1(C[C@H]1C(C)(C)[C@@H](Cl)CC[C@]1(C)O)C2=O
Enterococcus faecium
  MIC: 3.9 µg/mL (≈ 7.6 µM)
[1]
  IC50: 2.4 µg/mL (≈ 4.67 µM)
Staphylococcus aureus
  MIC: 1.95 µg/mL (≈ 3.8 µM)

## Cc1c(O)cc2c(c1O)C(=O)C1=C[C@@H](Cl)C(C)(C)O[C@@]1(C[C@H]1C(C)(C)[C@@H](Cl)CC[C@]1(C)O)C2=O
Enterococcus faecium
  MIC: 15.6 µg/mL (≈ 30.5 µM)
[1]
  IC50: 0.97 µg/mL (≈ 1.9 µM)
Staphylococcus aureus
  MIC: 15.6 µg/mL (≈ 30.5 µM)
